Data on two compounds can be found in ChEMBL document CHEMBL4622961, “Design, Synthesis, and Preliminary Immunological Studies of MUC1-Based Antitumor Vaccines Adjuvanted with R- and S-FSL-1” (2020).

Test [1] relates to Peritoneal macrophage. Kind of test: Adjuvanted-antitumor vaccine activity in C57BL/6 mouse peritoneal macrophages assessed as induction of IL-12 production after 24 hrs by ELISA. In kind it is functional, cell-based. The essentials:
(§1)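 Peritoneal macrophages were harvested from C57BL/6 mice and incubated with the adjuvanted vaccine constructs. IL-6 and IL-12 released into the culture supernatant were quantified against a PBS control. Values are given as mean ± SD.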
For orientation: An ELISA detects its analyte on a solid surface through an enzyme-linked reagent.

Test [2] has as its system Mus musculus. The experiment in a line: Adjuvanted-antitumor vaccine activity in C57BL/6 mouse assessed as potentiation of MUC1 specific Th2 immune response by measuring ratio of IgG1 to IgG2c in serum at 4 nmol, ip administered […] and measured after 1 week post last dose by ELISA. The test is classed as functional. The essentials:
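Sera from female C57BL/6 mice given ip doses on days 0, 14, 28 and 42 were taken 1 week after the last dose. IgG1 and IgG2c were measured by ELISA and expressed as an IgG1/IgG2c ratio; a ratio above 1 was read as a Th2-type response.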

The subject of test [3] is Peritoneal macrophage. The experiment in a line: Adjuvanted-antitumor vaccine activity in C57BL/6 mouse peritoneal macrophages assessed as induction of IL-6 production after 24 hrs by ELISA. In kind it is functional, cell-based. The essentials: as §1
Test [4] has as its system Mus musculus. Kind of test: Adjuvanted-antitumor vaccine activity in C57BL/6 mouse assessed as potentiation of MUC1 specific Th2 immune response by measuring increase in serum IgG1 level at 4 nmol, ip administered on […] and measured after 1 week post last dose by ELISA. The test is classed as functional, organism-based. The essentials:
(§2)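 Female C57BL/6 mice, immunized intraperitoneally on days 0, 14, 28 and 42 (PBS group as control). Sera were collected 1 week after the last dose. ELISA measured total IgG titer or the IgG1, IgG2b, IgG2c and IgG3 isotypes. Values are given as mean ± SD.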

The test system of test [5] is Mus musculus. Kind of test: Adjuvanted-antitumor vaccine activity in C57BL/6 mouse assessed as induction of MUC1-specific antisera production by measuring binding activity with MCF7 cells expressing MUC1 at 4 nmol, ip administered on […] and measured after 1 week post-last dose by incubating cells with compound-immunized mouse sera for 1 hr by FACS analysis. The test is classed as functional, organism-based. A digest of the protocol: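 Antisera were collected 1 week after the fourth ip immunization (days 0, 14, 28, 42) of female C57BL/6 mice. MUC1-expressing human breast cancer MCF-7 cells were incubated with the antisera, then with FITC-labelled goat anti-mouse antibody, and binding was read by flow cytometry. The PBS-immunized group served as control.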
(Flow cytometry measures light scatter and fluorescence of single cells or particles in a stream.)

The test system of test [6] is Mus musculus. The experiment in a line: Adjuvanted-antitumor vaccine activity in C57BL/6 mouse assessed as potentiation of Th1 mediated response by measuring increase in IFN-gamma level in splenocytes at 4 nmol, ip administered […] and measured after 1 week post-last dose by incubating splenocytes with MUC1 peptide for 48 hrs by ELISA. The test is classed as functional, organism-based. A digest of the protocol: (§3)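 Splenocytes came from female C57BL/6 mice immunized ip on days 0, 14, 28 and 42. They were restimulated in culture with MUC1 peptide (10 μg/mL), and IL-4, IL-6, IL-12 and IFN-γ were measured in the supernatants. A PBS-immunized group served as comparison.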

Test [7] deals with Mus musculus. The experiment in a line: Adjuvanted-antitumor vaccine activity in C57BL/6 mouse assessed as potentiation of Th2 mediated response by measuring increase in IL-6 level in splenocytes at 4 nmol, ip administered […] and measured after 1 weeks post-last dose by incubating splenocytes with MUC1 peptide for 48 hrs by ELISA. The test is classed as functional, organism-based. The essentials:
as §3

Test [8] deals with Mus musculus. Kind of test: Adjuvanted-antitumor vaccine activity in C57BL/6 mouse assessed as potentiation of Th2 mediated response by measuring increase in IL-4 level in splenocytes at 4 nmol, ip administered on […] and measured after 1 weeks post-last dose by incubating splenocytes with MUC1 peptide for 48 hrs by ELISA. In kind it is functional, organism-based. A digest of the protocol: as §3

The subject of test [9] is Mus musculus. The experiment in a line: Adjuvanted-antitumor vaccine activity in C57BL/6 mouse assessed as potentiation of Th1 mediated response by measuring increase in IL-12 level in splenocytes at 4 nmol, ip administered on […] and measured after 1 weeks post-last dose by incubating splenocytes with MUC1 peptide for 48 hrs by ELISA. The test is classed as functional, organism-based. The essentials:
as §3

Test [10] has as its system Mus musculus. The experiment in a line: Adjuvanted-antitumor vaccine activity in C57BL/6 mouse assessed as potentiation of MUC1 mediated immune response by measuring increase in serum IgG3 level at 4 nmol, ip administered on […] and measured after 1 week post last dose by ELISA. In kind it is functional, organism-based. A digest of the protocol:
as §2

For test [11], the system named is Mus musculus. Kind of test: Adjuvanted-antitumor vaccine activity in C57BL/6 mouse assessed as potentiation of MUC1 mediated immune response by measuring increase in serum IgG2b level at 4 nmol, ip administered on […] and measured after 1 week post last dose by ELISA. In kind it is functional, organism-based. A digest of the protocol:
as §2

Test [12] relates to Mus musculus. The experiment in a line: Adjuvanted-antitumor vaccine activity in C57BL/6 mouse assessed as induction of IgG production in serum at 4 nmol, ip administered […] and measured after 1 week post last dose by ELISA. The test is classed as functional, organism-based. The essentials:
as §2

In test [13] the test system is Mus musculus. The experiment in a line: Aduvanted-antitumor vaccine activity in C57BL/6 mouse assessed as potentiation of MUC1 specific Th1 immune response by measuring increase in serum IgG2c level at 4 nmol, ip administered […] and measured after 1 week post last dose by ELISA. The test is classed as functional, organism-based. The essentials:
as §2

Structures are written as SMILES. Activity calls are given as the source filed them. The rule behind the calls is not given here.

In the case of `CCCCCCCCCCCCCCCC(=O)OC[C@@H](CSC[C@H](N)C(=O)NCC(=O)N[C@@H](CC(=O)O)C(=O)N1CCC[C@H]1C(=O)N[C@@H](CCCCN)C(=O)N[C@@H](Cc1c[nH]cn1)C(=O)N1CCC[C@H]1C(=O)N[C@@H](CCCCN)C(=O)N[C@@H](CO)C(=O)N[C@@H](Cc1ccccc1)C(=O)NCC(=O)NCC(=O)NCC(=O)N[C@@H](Cc1c[nH]cn1)C(=O)NCC(=O)N[C@H](C(=O)N[C@H](C(=O)N[C@@H](CO)C(=O)N[C@@H](C)C(=O)N1CCC[C@H]1C(=O)N[C@@H](CC(=O)O)C(=O)N[C@H](C(=O)N[C@@H](CCCNC(=N)N)C(=O)N1CCC[C@H]1C(=O)N[C@@H](C)C(=O)N1CCC[C@H]1C(=O)NCC(=O)N[C@@H](CO)C(=O)N[C@H](C(=O)N[C@@H](C)C(=O)N1CCC[C@H]1C(=O)N1CCC[C@H]1C(=O)N[C@@H](C)C(=O)O)[C@@H](C)O)[C@@H](C)O)[C@@H](C)O)C(C)C)OC(=O)CCCCCCCCCCCCCCC`, the result in [1], in test [3], in test [4], in test [5], in test [6] and in test [7] was Active. Moreover, the outcome in test [8], in test [9], in [10], in [11], in test [12] and in test [13] was Active. In addition, in test [2], the Ratio is given as >1.
For the compound `CCCCCCCCCCCCCCCC(=O)OC[C@H](CSC[C@H](N)C(=O)NCC(=O)N[C@@H](CC(=O)O)C(=O)N1CCC[C@H]1C(=O)N[C@@H](CCCCN)C(=O)N[C@@H](Cc1c[nH]cn1)C(=O)N1CCC[C@H]1C(=O)N[C@@H](CCCCN)C(=O)N[C@@H](CO)C(=O)N[C@@H](Cc1ccccc1)C(=O)NCC(=O)NCC(=O)NCC(=O)N[C@@H](Cc1c[nH]cn1)C(=O)NCC(=O)N[C@H](C(=O)N[C@H](C(=O)N[C@@H](CO)C(=O)N[C@@H](C)C(=O)N1CCC[C@H]1C(=O)N[C@@H](CC(=O)O)C(=O)N[C@H](C(=O)N[C@@H](CCCNC(=N)N)C(=O)N1CCC[C@H]1C(=O)N[C@@H](C)C(=O)N1CCC[C@H]1C(=O)NCC(=O)N[C@@H](CO)C(=O)N[C@H](C(=O)N[C@@H](C)C(=O)N1CCC[C@H]1C(=O)N1CCC[C@H]1C(=O)N[C@@H](C)C(=O)O)[C@@H](C)O)[C@@H](C)O)[C@@H](C)O)C(C)C)OC(=O)CCCCCCCCCCCCCCC`, the outcome in test [1], in [3], in test [4], in test [5], in test [6] and in [7] was Active. Also, the outcome in test [8], in [9], in test [10], in test [11], in [12] and in test [13] was Active. Further, the Ratio in test [2] is >1.
